Results published in ChEMBL document CHEMBL4049426, “Identification of the Clinical Candidate (R)-(1-(4-Fluorophenyl)-6-((1-methyl-1H-pyrazol-4-yl)sulfonyl)-4,4a,5,6,7,8-hexahydro-1H-pyrazolo[3,4-g]isoquinolin-4a-yl)(4-(trifluoromethyl)pyridin-2-yl)methanone (CORT125134): A Selective Glucocorticoid Receptor (GR) Antagonist” (J Med Chem, 2017).
pKi: −log10 of the molar value.

Columns and labels:
[1] = Cmax in Sprague-Dawley CD-1 rat plasma at 3 mg/kg, po administered as cassette dose via gavage measured up to 24 hrs by LC/MS analysis; format: ADME, organism-based; design: dose 3 mg/kg, route oral
Method in brief: (§1)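 Three male Sprague Dawley CD-1 rats (220-250g) with jugular vein catheters; three test compounds plus a reference dosed together by oral gavage, 3mg/kg each, in DMSO:0.5% methylcellulose 10:90 (0.6mg/mL per compound), 5mL/kg. Plasma sampled pre-dose and at 0.25, 0.5, 1, 2, 4, 6, 8, 24 h; LC/MS.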

[2] = AUC in Sprague-Dawley CD-1 rat plasma at 3 mg/kg, po administered as cassette dose via gavage measured up to 24 hrs by LC/MS analysis; format: ADME, organism-based; design: time < 24 hr, dose 3 mg/kg, route oral; method in brief: as §1
Glucocorticoid receptor [3] = target: T1, Glucocorticoid receptor (Homo sapiens, UniProt P04150); test: Antagonist activity at glucocorticoid receptor in human HepG2 cells assessed as inhibition of dexamethasone-induced tyrosine amino transferase activity preincubated for 30 mins followed by dexamethasone addition measured after 20 hrs; format: cell-based
T1 sequence (P04150 whole entry): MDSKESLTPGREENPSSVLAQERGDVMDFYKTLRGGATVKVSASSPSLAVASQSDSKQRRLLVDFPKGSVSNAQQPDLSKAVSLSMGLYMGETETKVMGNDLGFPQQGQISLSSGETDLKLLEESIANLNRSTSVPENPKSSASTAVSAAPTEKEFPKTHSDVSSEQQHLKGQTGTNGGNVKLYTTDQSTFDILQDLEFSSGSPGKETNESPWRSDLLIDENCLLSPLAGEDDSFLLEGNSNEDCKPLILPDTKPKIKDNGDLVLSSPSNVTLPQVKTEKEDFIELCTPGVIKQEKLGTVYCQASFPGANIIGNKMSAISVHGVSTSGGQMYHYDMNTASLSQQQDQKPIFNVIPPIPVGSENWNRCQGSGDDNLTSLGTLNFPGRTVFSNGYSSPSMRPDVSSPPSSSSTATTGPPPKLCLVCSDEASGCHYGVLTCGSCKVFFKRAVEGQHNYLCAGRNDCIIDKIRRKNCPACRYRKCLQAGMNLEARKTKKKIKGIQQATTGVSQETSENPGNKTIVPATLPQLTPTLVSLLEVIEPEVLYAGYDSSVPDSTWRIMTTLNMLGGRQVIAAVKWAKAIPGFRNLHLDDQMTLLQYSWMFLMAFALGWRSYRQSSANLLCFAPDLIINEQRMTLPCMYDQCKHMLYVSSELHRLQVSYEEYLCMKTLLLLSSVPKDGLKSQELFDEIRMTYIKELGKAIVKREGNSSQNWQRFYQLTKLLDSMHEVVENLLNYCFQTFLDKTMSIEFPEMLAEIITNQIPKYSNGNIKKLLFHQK

Glucocorticoid receptor [4] = target: T1, Glucocorticoid receptor; test: Displacement of fluormone GS Red from human glucocorticoid receptor after 4 hrs by fluorescence polarization assay
[5] = Cmax in Sprague-Dawley CD-1 rat plasma at 5 mg/kg, po administered through gavage measured up to 24 hrs by LC/MS analysis; format: ADME, organism-based; design: dose 5 mg/kg, route oral
Method in brief: (§2)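 Jugular-catheterized male Sprague Dawley CD-1 rats (220-250g). Oral arm: five rats, 5mg/kg gavage, 1mg/mL in DMSO:0.5% methylcellulose 10:90, 5mL/kg, sampled pre-dose and 0.25-24 h. i.v. arm: three rats, 1mg/kg, 0.5mg/mL in DMSO:PEG400:propylene glycol 10:45:45, sampled pre-dose and 0.08-24 h. Plasma by LC/MS.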

[6] = AUC in Sprague-Dawley CD-1 rat plasma at 5 mg/kg, po administered through gavage measured up to 24 hrs by LC/MS analysis; format: ADME, organism-based; design: dose 5 mg/kg, time < 24 hr, route oral; method in brief: as §2
[7] = Oral bioavailability in Sprague-Dawley CD-1 rat plasma at 5 mg/kg administered through gavage measured up to 24 hrs by LC/MS analysis; format: ADME, organism-based; method in brief: as §2

| Structure (SMILES) | Cmax [1] [ng/mL] | AUC at 24 h [2] [ng·h/mL] | pKi (Glucocorticoid receptor [3]) | pKi (Glucocorticoid receptor [4]) | also measured |
| --- | --- | --- | --- | --- | --- |
| N#Cc1cccc(S(=O)(=O)N2CCC3=Cc4c(cnn4-c4ccc(F)cc4)C[C@]3(C(=O)c3ccccn3)C2)c1 | 140 | 239 |  |  |  |
| Cn1cc(S(=O)(=O)N2CCC3=Cc4c(cnn4-c4ccc(F)cc4)C[C@]3(C(=O)c3ccccn3)C2)cn1 | 150 | 780 | 7.55 |  |  |
| Cc1c(S(=O)(=O)N2CCC3=Cc4c(cnn4-c4ccc(F)cc4)C[C@]3(C(=O)c3cc(C(F)(F)F)ccn3)C2)cnn1C | 110 | 283 | 7.92 |  |  |
| Cn1nncc1S(=O)(=O)N1CCC2=Cc3c(cnn3-c3ccc(F)cc3)C[C@]2(C(=O)c2cc(C(F)(F)F)ccn2)C1 |  |  | 7.51 |  |  |
| Cc1ccc(C(=O)[C@]23Cc4cnn(-c5ccc(F)cc5)c4C=C2CCN(S(=O)(=O)c2cccc(C)c2)C3)nc1 |  |  | 8.12 | 9.85 |  |
| Cn1ncc(S(=O)(=O)N2CC[C@H]3Cc4c(cnn4-c4ccc(F)cc4)C[C@]3(C(=O)c3cc(C(F)(F)F)ccn3)C2)n1 [EXICORILANT] |  |  | 7.92 |  | Cmax [5]: 1260 ng/mL; AUC at 24 h [6]: 9420 ng·h/mL; bioavailability [7]: 100% |
| O=C(c1nccs1)[C@]12Cc3cnn(-c4ccc(F)cc4)c3C=C1CCN(S(=O)(=O)c1ccc(F)c(F)c1)C2 |  |  | 7.43 | 9.64 |  |
| Cn1cc(S(=O)(=O)N2CCC3=Cc4c(cnn4-c4ccc(F)cc4)C[C@]3(C(=O)c3cc(C(F)(F)F)ccn3)C2)nn1 | 91.5 | 450 | 8.01 |  |  |
| O=C(c1ccccn1)[C@]12Cc3cnn(-c4ccc(F)cc4)c3C=C1CCN(S(=O)(=O)c1ccc(F)c(F)c1)C2 | 215 | 974 |  |  |  |
| Cn1cc(S(=O)(=O)N2CC[C@H]3Cc4c(cnn4-c4ccc(F)cc4)C[C@]3(C(=O)c3cc(C(F)(F)F)ccn3)C2)cn1 |  |  | 7.47 |  |  |
| O=C(c1ccccn1)[C@]12Cc3cnn(-c4ccc(F)cc4)c3C=C1CCN(S(=O)(=O)c1ccc(C(F)(F)F)cc1)C2 [DAZUCORILANT] |  |  | 7.92 |  |  |
| Cc1cnc(C(=O)[C@]23Cc4cnn(-c5ccc(F)cc5)c4C=C2CCN(S(=O)(=O)c2ccc(F)c(F)c2)C3)s1 | 30 | 135 | 8.13 | 8.89 |  |
| N#Cc1cccc(S(=O)(=O)N2CCC3=Cc4c(cnn4-c4ccc(F)cc4)C[C@]3(C(=O)c3cc(C(F)(F)F)ccn3)C2)c1 | 20 | 49 | 8.32 | 9.49 |  |
| Cc1ccnc(C(=O)[C@]23Cc4cnn(-c5ccc(F)cc5)c4C=C2CCN(S(=O)(=O)c2cccc(C#N)c2)C3)c1 | 70 | 217 | 8.35 | 9.82 |  |
| Cc1cnc(C(=O)[C@]23Cc4cnn(-c5ccc(F)cc5)c4C=C2CCN(S(=O)(=O)c2cccc(C(F)(F)F)c2)C3)s1 |  |  | 8.00 | 9.54 |  |
| Cc1n[nH]c(C)c1S(=O)(=O)N1CCC2=Cc3c(cnn3-c3ccc(F)cc3)C[C@]2(C(=O)c2cc(C(F)(F)F)ccn2)C1 |  |  | 7.16 |  |  |
| O=C(c1nccs1)[C@]12Cc3cnn(-c4ccc(F)cc4)c3C=C1CCN(S(=O)(=O)c1ccc(Cl)c(Cl)c1)C2 | 197 | 1220 | 7.80 | 9.23 |  |
| Cn1cc(S(=O)(=O)N2CC[C@H]3Cc4c(cnn4-c4ccc(F)cc4)C[C@]3(C(=O)c3cc(C(F)(F)F)ccn3)C2)nn1 |  |  | 7.22 |  |  |
| Cc1csc(C(=O)[C@]23Cc4cnn(-c5ccc(F)cc5)c4C=C2CCN(S(=O)(=O)c2cccc(C(F)(F)F)c2)C3)n1 |  |  | 7.20 | 9.06 |  |
| O=C(c1ccccn1)[C@]12Cc3cnn(-c4ccc(F)cc4)c3C=C1CCN(S(=O)(=O)c1ccc(C(F)(F)F)c(F)c1)C2 | 125 | 726 |  |  |  |
